Test results as given in ChEMBL document CHEMBL1806360, “Synthesis and biological evaluation of conformationally flexible as well as restricted dimers of monastrol and related dihydropyrimidones” (Eur J Med Chem, 2011).
In brackets after ≈: the same amount, converted by molar mass. Activity calls are given as the source filed them. The rule behind the calls is not given here.

Experiments:
[1] = tested on: MCF7; assay: Cytotoxicity against human MCF7 cells after 48 hrs by MTT assay; type: functional, cell-based; details: MCF7, 48 h
Procedure, shortened: (§1)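 MTT assay. Medium with 10% FBS and 2 mM L-glutamine was DMEM for A431 and Colo-205, RPMI for A549, and MEM for MCF-7. Cultures were preincubated 24 h at 37 °C, 5% CO2. 1 × 10⁴ cells (trypan blue count) were exposed to 200, 100, 50, 25 and 10 concentration levels for 48 h at 37 °C. MTT was added for 4 h, formazan dissolved in DMSO, and A570 read. IC50 was curve-fitted from viability versus untreated cells, three experiments.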

[2] = tested on: COLO 205; assay: Cytotoxicity against human COLO205 cells after 48 hrs by MTT assay; type: functional, cell-based; details: COLO 205, 48 h; procedure, shortened: as §1
[3] = tested on: A-431; assay: Cytotoxicity against human A431 cells after 48 hrs by MTT assay; type: functional, cell-based; details: A-431, 48 h; procedure, shortened: as §1
[4] = tested on: A549; assay: Cytotoxicity against human A549 cells after 48 hrs by MTT assay; type: functional, cell-based; details: A549, 48 h; procedure, shortened: as §1
[5] = tested on: Nucleic Acid; assay: Binding affinity to calf thymus DNA assessed as change in melting temperature at compound to DNA ratio of 1:5 after 18 hrs at pH 7; type: nucleic-acid assay; details: Bos taurus
Procedure, shortened: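 Thermal melting of calf thymus DNA in 10 mM sodium phosphate with 1 mM Na2EDTA, pH 7.00. Compound was added from DMSO stock at a fixed 1:5 compound:DNA molar ratio. The mix was incubated 18 h at 37 °C, then A260 was monitored while heating at 1 °C/min over 40–90 °C. ΔTm is relative to DNA alone.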

[6] = target: T1, Kinesin-like protein KIF11 (Homo sapiens, UniProt P52732); assay: Inhibition of HsEg5
T1 sequence (P52732 whole entry): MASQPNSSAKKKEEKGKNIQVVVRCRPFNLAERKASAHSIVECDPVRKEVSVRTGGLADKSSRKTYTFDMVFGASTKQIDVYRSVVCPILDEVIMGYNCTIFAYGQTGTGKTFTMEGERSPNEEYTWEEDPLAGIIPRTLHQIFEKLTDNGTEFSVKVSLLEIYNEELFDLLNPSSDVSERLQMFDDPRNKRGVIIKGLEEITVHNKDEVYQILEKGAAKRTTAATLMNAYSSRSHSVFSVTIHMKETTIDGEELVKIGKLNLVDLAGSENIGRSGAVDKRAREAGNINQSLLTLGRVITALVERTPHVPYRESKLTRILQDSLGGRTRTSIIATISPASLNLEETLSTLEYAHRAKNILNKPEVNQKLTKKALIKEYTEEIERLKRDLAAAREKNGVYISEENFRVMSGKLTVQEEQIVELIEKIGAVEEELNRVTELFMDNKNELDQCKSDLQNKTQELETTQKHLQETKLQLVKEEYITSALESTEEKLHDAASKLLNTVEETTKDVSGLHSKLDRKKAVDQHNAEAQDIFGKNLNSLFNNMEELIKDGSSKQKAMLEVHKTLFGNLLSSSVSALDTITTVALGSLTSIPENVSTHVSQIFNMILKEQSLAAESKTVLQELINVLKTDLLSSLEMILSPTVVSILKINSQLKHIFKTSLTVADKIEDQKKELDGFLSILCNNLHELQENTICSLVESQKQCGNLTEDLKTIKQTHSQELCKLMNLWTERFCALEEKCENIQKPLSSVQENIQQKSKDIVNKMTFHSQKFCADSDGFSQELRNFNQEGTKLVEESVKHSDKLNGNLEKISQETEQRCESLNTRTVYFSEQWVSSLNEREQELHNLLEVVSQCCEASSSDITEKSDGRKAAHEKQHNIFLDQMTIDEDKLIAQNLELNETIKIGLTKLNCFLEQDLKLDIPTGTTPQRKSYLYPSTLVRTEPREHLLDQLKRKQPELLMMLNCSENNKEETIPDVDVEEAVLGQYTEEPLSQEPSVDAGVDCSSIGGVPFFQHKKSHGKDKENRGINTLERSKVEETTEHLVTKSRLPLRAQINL

[7] = tested on: HT-29; assay: Cytotoxicity against human HT-29 cells after 48 hrs by MTT assay; type: functional, cell-based; details: HT-29, 48 h
[8] = tested on: Staphylococcus aureus; assay: Antibacterial activity against Staphylococcus aureus assessed as zone of inhibition at 100 ug/ml by agar plate method; type: functional; details: read-out: IZ
Procedure, shortened: (§2)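 Well diffusion on Mueller-Hinton agar. Inoculum from 3–5 colonies was grown in nutrient broth and adjusted to 0.5 McFarland (about 1 × 10⁸ CFU/mL), then swabbed over the plate. Compounds were dissolved in DMSO and added to duplicate 6 mm wells. Plates were incubated 18 h at 37 °C, and inhibition zone diameter was read to the nearest mm. Ciprofloxacin was the positive control and DMSO the negative control.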

[9] = tested on: Staphylococcus epidermidis; assay: Antibacterial activity against Staphylococcus epidermidis assessed as zone of inhibition at 100 ug/ml by agar plate method; type: functional; details: read-out: IZ; procedure, shortened: as §2
[10] = tested on: Bacillus subtilis; assay: Antibacterial activity against Bacillus subtilis assessed as zone of inhibition at 100 ug/ml by agar plate method; type: functional; details: read-out: IZ; procedure, shortened: as §2
[11] = tested on: Escherichia coli; assay: Antibacterial activity against Escherichia coli assessed as zone of inhibition at 100 ug/ml by agar plate method; type: functional; details: read-out: IZ; procedure, shortened: as §2
[12] = tested on: Klebsiella pneumoniae; assay: Antibacterial activity against Klebsiella pneumoniae assessed as zone of inhibition at 100 ug/ml by agar plate method; type: functional; details: read-out: IZ; procedure, shortened: as §2
[13] = tested on: Pseudomonas aeruginosa; assay: Antibacterial activity against Pseudomonas aeruginosa assessed as zone of inhibition at 100 ug/ml by agar plate method; type: functional; details: read-out: IZ; procedure, shortened: as §2
[14] = tested on: Staphylococcus aureus; assay: Antibacterial activity against Staphylococcus aureus assessed as zone of inhibition at 50 ug/ml by agar plate method; type: functional; details: read-out: IZ; procedure, shortened: as §2
[15] = tested on: Pseudomonas aeruginosa; assay: Antibacterial activity against Pseudomonas aeruginosa assessed as zone of inhibition at 50 ug/ml by agar plate method; type: functional; details: read-out: IZ; procedure, shortened: as §2
[16] = tested on: Staphylococcus epidermidis; assay: Antibacterial activity against Staphylococcus epidermidis assessed as zone of inhibition at 50 ug/ml by agar plate method; type: functional, organism-based; procedure, shortened: as §2
[17] = tested on: Bacillus subtilis; assay: Antibacterial activity against Bacillus subtilis assessed as zone of inhibition at 50 ug/ml by agar plate method; type: functional, organism-based; procedure, shortened: as §2
[18] = tested on: Escherichia coli; assay: Antibacterial activity against Escherichia coli assessed as zone of inhibition at 50 ug/ml by agar plate method; type: functional, organism-based; procedure, shortened: as §2
[19] = tested on: Klebsiella pneumoniae; assay: Antibacterial activity against Klebsiella pneumoniae assessed as zone of inhibition at 50 ug/ml by agar plate method; type: functional, organism-based; procedure, shortened: as §2

Row | ΔTm [5] | IC50 [6] | SMILES | IC50 [1] | IC50 [2] | IC50 [3] | IC50 [4] | IC50 [7] | zone of inhibition at 100 µg/mL [8] | zone of inhibition at 100 µg/mL [9] | zone of inhibition at 100 µg/mL [10] | zone of inhibition at 100 µg/mL [11] | zone of inhibition at 100 µg/mL [12] | zone of inhibition at 100 µg/mL [13] | zone of inhibition at 50 µg/mL [14] | zone of inhibition at 50 µg/mL [15] | Activity [16] | Activity [17] | Activity [18] | Activity [19]
1 | 0 °C | 14 µM | CCOC(=O)C1=C(C)NC(=S)NC1c1cccc(O)c1 (stereo not drawn) [MONASTROL] | 45 µg/mL (≈ 154 µM) | 164 µg/mL (≈ 561 µM) | 53 µg/mL (≈ 181 µM) | 118 µg/mL (≈ 404 µM) |  |  |  |  |  |  |  |  |  |  |  |  | 
2 |  |  | CCOC(=O)C1=C(C)NC(=S)NC1c1ccc(OCCCCCOc2ccc(C3NC(=S)NC(C)=C3C(=O)OCC)cc2OC)c(OC)c1 (stereo not drawn) | 180 µg/mL (≈ 252 µM) | 113 µg/mL (≈ 159 µM) | 124 µg/mL (≈ 174 µM) | > 200 µg/mL | > 200 µg/mL | 19 mm | 10 mm | 8 mm | 10 mm | 10 mm | 20 mm | 10 mm | 12 mm | inactive | inactive | inactive | inactive
